Marks after values point to notes of the source that are not given here.
Assays:
[1] = Safety and tolerability assessments; assay type: in vivo, human; details: for Deaths / Discontinuations due to TEAEs / Number of TEAEs / Patients reporting TEAEs / Serious TEAEs: ATI-450 n=24
[2] = Plasma pharmacokinetics, single ascending dose cohorts; assay type: in vivo, human; details: for Tmax / half-life / AUC(0-inf) / AUC(0-t) / Cmax / Vd/F: human, plasma, oral; for CL/F: fasted, mean ± SD
[3] = Plasma pharmacokinetics, multiple ascending dose cohorts; assay type: in vivo, human; details: for Tmax at 7 day: median (range)
[4] = system: p-HSP27 (phosphorylated heat shock protein 27); assay: Ex vivo lipopolysaccharide-stimulated whole blood PD assay, p-HSP27; assay type: cell-based, human; details: inhibitory Emax model, all SAD/MAD cohorts
Summary of the method: (§1)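 Healthy adults were dosed orally, fasted. 10 mL blood was drawn: SAD pre-dose, 1, 12 and 24 h; MAD days 1 and 7 pre-dose, 4 and 12 h. Each analyte was read unstimulated, after ex vivo LPS, and after LPS plus 10 μM added test compound. Values were scaled to % day 1 pre-dose (LPS as maximum signal, spiked LPS as maximum inhibition). Plasma levels vs % inhibition were fit by inhibitory Emax (E0, Imax, IC50).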

TNF-α = assay: Ex vivo lipopolysaccharide-stimulated whole blood PD assay, TNF-α; assay type: cell-based, human
Summary of the method: as §1

IL-1β = assay: Ex vivo lipopolysaccharide-stimulated whole blood PD assay, IL-1β; assay type: cell-based, human
Summary of the method: as §1

IL-6 [5] = assay: Ex vivo lipopolysaccharide-stimulated whole blood PD assay, IL-6; assay type: cell-based, human
Summary of the method: as §1

IL-6 [6] = assay: Human whole blood stimulated with IL-1β, IL-6 inhibition; assay type: cell-based; details: data not shown
neutrophils = assay: Clinical laboratory neutrophil counts; assay type: in vivo, human; details: 50 mg BID group
[7] = system: rat streptococcal cell wall arthritis model; details: cited from earlier work
murine model of NOMID = details: cited from earlier work
[8] = SAD and MAD cohorts, ATI-450 n=48
[9] = inhibitory Emax model, all SAD/MAD cohorts
[10] = maximum observed (up to), versus baseline

SMILES: Cc1cnc(-c2ccnc(C(C)(C)O)n2)cc1-n1c(C)cc(OCc2ncc(F)cc2F)c(Cl)c1=O [ATI-450]
- Deaths ([1]; MAD cohort): 0
- Discontinuations due to TEAEs ([1]; MAD cohort): 0
- Number of TEAEs ([1]; MAD cohort): 24
- Patients reporting TEAEs ([1]; MAD cohort): 12 (50.0) n (%)
- Serious TEAEs ([1]; MAD cohort): 0
- Subjects with TEAEs considered related to study drug ([1]; SAD 10 mg cohort): 0 subjects
- Subjects with TEAEs considered related to study drug ([1]; SAD 30 mg cohort (nausea, headache, dizziness)): 2 [33%] subjects
- Subjects with TEAEs considered related to study drug ([1]; SAD 50 mg cohort (headache)): 1 [17%] subjects
- Subjects with TEAEs considered related to study drug ([1]; SAD 100 mg cohort (dizziness)): 1 subjects
- Findings in vital signs, electrocardiograms, or clinical laboratory values ([1]; SAD and MAD cohorts): No clinically significant findings
- TEAE: Abdominal pain [1, 8]: 2 (4.2) n (%)
- TEAE: Constipation [1, 8]: 3 (6.3) n (%)
- TEAE: Dizziness [1, 8]: 6 (12.5) n (%)
- TEAE: Headache [1, 8]: 10 (20.8) n (%)
- TEAE: Nausea [1, 8]: 2 (4.2) n (%)
- TEAE: Upper respiratory tract infection [1, 8]: 3 (6.3) n (%)
- TEAE: Vomiting [1, 8]: 0 n (%)
- Deaths ([1]; SAD cohort): 0
- Discontinuations due to TEAEs ([1]; SAD cohort): 0
- Number of TEAEs ([1]; SAD cohort): 15
- Patients reporting TEAEs ([1]; SAD cohort): 7 (29.2) n (%)
- Serious TEAEs ([1]; SAD cohort): 0
- Tmax [2]: 2 to 4 h
- half-life [2]: 8.5 to 11.2 h
- AUC(0-inf) ([2]; 10 mg): 285 ± 78.4 ng·h/mL
- AUC(0-t) ([2]; 10 mg): 276 ± 77.8 ng·h/mL
- Cmax ([2]; 10 mg): 39.4 ± 10.4 ng/mL
- Tmax ([2]; 10 mg): 2 h
- Vd/F ([2]; 10 mg): 430 ± 124 L
- half-life ([2]; 10 mg): 8.5 ± 3.2 h
- AUC(0-inf) ([2]; 30 mg): 1100 ± 247 ng·h/mL
- AUC(0-t) ([2]; 30 mg): 1070 ± 244 ng·h/mL
- Cmax ([2]; 30 mg): 122 ± 33.4 ng/mL
- Tmax ([2]; 30 mg): 4 h
- Vd/F ([2]; 30 mg): 451 ± 202 L
- half-life ([2]; 30 mg): 10.7 ± 3.3 h
- AUC(0-inf) ([2]; 50 mg): 1460 ± 270 ng·h/mL
- AUC(0-t) ([2]; 50 mg): 1430 ± 254 ng·h/mL
- Cmax ([2]; 50 mg): 161 ± 20.4 ng/mL
- Tmax ([2]; 50 mg): 3 h
- Vd/F ([2]; 50 mg): 445 ± 94.7 L
- half-life ([2]; 50 mg): 9.1 ± 2.4 h
- AUC(0-inf) ([2]; 100 mg): 3650 ± 523 ng·h/mL
- AUC(0-t) ([2]; 100 mg): 3490 ± 476 ng·h/mL
- Cmax ([2]; 100 mg): 426 ± 111 ng/mL
- Tmax ([2]; 100 mg): 2 h
- Vd/F ([2]; 100 mg): 440 ± 190 L
- half-life ([2]; 100 mg): 11.2 ± 5.8 h
- CL/F ([2]; single dose 10 mg): 37.0 ± 8.8 L/h
- CL/F ([2]; single dose 30 mg, one subject excluded): 28.4 ± 7.1^a L/h
- CL/F ([2]; single dose 50 mg): 35.1 ± 6.3 L/h
- CL/F ([2]; single dose 100 mg): 27.9 ± 4.3 L/h
- Increase in AUC0-inf across dose range ([2]; single doses, 10 to 100 mg): ~12.8 fold
- Increase in AUC0-t across dose range ([2]; single doses, 10 to 100 mg): ~12.6 fold
- Increase in Cmax across dose range ([2]; single doses, 10 to 100 mg): approximately 10.8 fold
- CLss/F ([3]; 10 mg BID, day 7, mean ± SD): 37.4 ± 10.9 L/h
- Cmin ([3]; 10 mg BID, day 7, mean ± SD): 8.1 ± 3.1 ng/mL
- Rac, AUCtau (accumulation ratio for AUCtau) ([3]; 10 mg BID, day 7, mean ± SD): 1.4 ± 0.3
- Rac, Cmax (accumulation ratio for Cmax) ([3]; 10 mg BID, day 7, mean ± SD): 1.6 ± 0.6
- CLss/F ([3]; 30 mg BID, day 7, mean ± SD): 33.9 ± 5.9 L/h
- Cmin ([3]; 30 mg BID, day 7, mean ± SD): 28.8 ± 10.7 ng/mL
- Rac, AUCtau (accumulation ratio for AUCtau) ([3]; 30 mg BID, day 7, mean ± SD): 1.4 ± 0.3
- Rac, Cmax (accumulation ratio for Cmax) ([3]; 30 mg BID, day 7, mean ± SD): 1.2 ± 0.3
- CLss/F ([3]; 50 mg BID, day 7, mean ± SD): 37.3 ± 11.7 L/h
- Cmin ([3]; 50 mg BID, day 7, mean ± SD): 58.7 ± 32.8 ng/mL
- Rac, AUCtau (accumulation ratio for AUCtau) ([3]; 50 mg BID, day 7, mean ± SD): 1.3 ± 0.4
- Rac, Cmax (accumulation ratio for Cmax) ([3]; 50 mg BID, day 7, mean ± SD): 1.3 ± 0.5
- Increase in AUCtau over dose range ([3]; 10 to 50 mg BID, day 1): 5.9 fold
- Increase in Cmax over dose range ([3]; 10 to 50 mg BID, day 1): 5.4 fold
- Increase in AUCtau over dose range ([3]; 10 to 50 mg BID, day 7): 5.2 fold
- Increase in Cmax over dose range ([3]; 10 to 50 mg BID, day 7): 4.2 fold
- Day of administration by which steady state appeared to be reached ([3]; all BID dose levels, based on mean Ctrough days 2 through 6): ≤ 2 days
- AUC ([3]; human, plasma, oral, 10 mg): 288 ± 81.5 ng·h/mL
- AUC(0-t) ([3]; human, plasma, oral, 10 mg): 365 ± 111 ng·h/mL
- Cmax at 7 day ([3]; human, plasma, oral, 10 mg): 51.8 ± 15.8 ng/mL
- Vd/F ([3]; human, plasma, oral, 10 mg): 517 ± 203 L
- concentration at 7 day ([3]; human, plasma, oral, 10 mg): 24 ± 6.8 ng/mL
- half-life ([3]; human, plasma, oral, 10 mg, t1/2, 10 mg BID, day 7, mean ± SD): 9.6 ± 2.1 h
- Tmax at 7 day ([3]; human, plasma, oral, 10 mg, 10 mg BID, day 7): 2 h
- AUC ([3]; human, plasma, oral, 30 mg): 909 ± 163 ng·h/mL
- AUC(0-t) ([3]; human, plasma, oral, 30 mg): 1200 ± 309 ng·h/mL
- Cmax at 7 day ([3]; human, plasma, oral, 30 mg): 146 ± 33.6 ng/mL
- Vd/F ([3]; human, plasma, oral, 30 mg): 483 ± 85.1 L
- concentration at 7 day ([3]; human, plasma, oral, 30 mg): 75.6 ± 13.4 ng/mL
- half-life ([3]; human, plasma, oral, 30 mg, t1/2, 30 mg BID, day 7, mean ± SD): 10.3 ± 3.2 h
- Tmax at 7 day ([3]; human, plasma, oral, 30 mg, 30 mg BID, day 7): 2 h
- AUC ([3]; human, plasma, oral, 50 mg): 1510 ± 660 ng·h/mL
- AUC(0-t) ([3]; human, plasma, oral, 50 mg): 2260 ± 1070 ng·h/mL
- Cmax at 7 day ([3]; human, plasma, oral, 50 mg): 219 ± 77.8 ng/mL
- Vd/F ([3]; human, plasma, oral, 50 mg): 586 ± 163 L
- concentration at 7 day ([3]; human, plasma, oral, 50 mg): 126 ± 55 ng/mL
- half-life ([3]; human, plasma, oral, 50 mg, t1/2, 50 mg BID, day 7, mean ± SD): 11.6 ± 3.7 h
- Tmax at 7 day ([3]; human, plasma, oral, 50 mg, 50 mg BID, day 7): 3 h
- half-life ([3]; human, plasma, oral, Mean t1/2 across all SAD and MAD cohorts, all SAD and MAD cohorts): 9 to 12 h
- half-life ([3]; human, plasma, oral, Mean terminal t1/2 across doses, 10 to 50 mg BID, day 7): 9 to 12 h
- Tmax ([3]; human, plasma, oral, Median tmax across all SAD and MAD cohorts, all SAD and MAD cohorts): 2 to 4 h
- Imax (maximum percent inhibition) [4]: greater than 96%
- Imax (maximum percent inhibition) (TNF-α; [9]): greater than 96%
- Inhibition of TNF-α versus baseline (TNF-α; [10]): up to 92.7%
- Imax (maximum percent inhibition) (IL-1β; [9]): 74%
- Inhibition of IL-1β versus baseline (IL-1β; [10]): ≤ 83.0%
- inhibition at 50 mg (IL-6 [5]; Homo sapiens, 168 h, read-out: IL-6 inhibition): > 50%
- Imax (maximum percent inhibition) (IL-6 [5]; [9]): greater than 96%
- Potency for inhibiting IL-6 (IL-6 [6]): comparable to that for TNF-α and IL-8
- Neutrophil count (neutrophils; day 7 (baseline 3318.4 cells/μL)): 2514.4 cells/μL
- Mean reduction in neutrophils (neutrophils; day 7 versus baseline): 24%
- Effect in arthritis model [7]: joint protective effects and preserved bone mineral density
- Effect on bone marrow levels of IL-1β (murine model of NOMID; NOMID mice, relative to placebo): reduction in bone marrow levels of IL-1β
- Effect on disease (murine model of NOMID; transgenic NOMID mice): dramatic attenuation of disease
